# From ChEMBL document CHEMBL4130408, “Photoactivation provides a mechanistic explanation for pan-assay interference behaviour of 2-aminopyrroles in lipoxygenase inhibition” (Eur J Med Chem, 2017)
# Activity calls are given as the source filed them. The calls are words filed in the database; no cut-off is given here.
# T1: Polyunsaturated fatty acid lipoxygenase ALOX15 (Homo sapiens, UniProt P16050)
# T1 sequence (P16050 whole entry): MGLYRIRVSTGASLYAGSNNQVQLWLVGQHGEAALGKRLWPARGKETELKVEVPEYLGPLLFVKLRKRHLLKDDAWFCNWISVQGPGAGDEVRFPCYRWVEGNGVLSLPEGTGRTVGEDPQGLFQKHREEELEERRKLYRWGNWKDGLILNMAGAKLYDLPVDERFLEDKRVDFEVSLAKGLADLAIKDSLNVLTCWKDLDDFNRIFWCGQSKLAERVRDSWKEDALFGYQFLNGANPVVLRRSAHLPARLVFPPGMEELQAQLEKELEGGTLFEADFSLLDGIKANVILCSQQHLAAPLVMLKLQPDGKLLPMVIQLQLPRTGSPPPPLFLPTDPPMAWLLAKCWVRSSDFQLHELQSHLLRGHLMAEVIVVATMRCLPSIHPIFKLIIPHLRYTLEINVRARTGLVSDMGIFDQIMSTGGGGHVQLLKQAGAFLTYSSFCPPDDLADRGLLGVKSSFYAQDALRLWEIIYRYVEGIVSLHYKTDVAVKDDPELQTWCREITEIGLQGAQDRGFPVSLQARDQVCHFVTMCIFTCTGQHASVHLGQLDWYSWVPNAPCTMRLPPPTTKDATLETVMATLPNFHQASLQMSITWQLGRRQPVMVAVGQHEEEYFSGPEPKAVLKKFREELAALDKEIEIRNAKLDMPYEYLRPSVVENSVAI
# T2: Polyunsaturated fatty acid lipoxygenase ALOX15 (Homo sapiens) (UniProt P16050)
# T2 sequence (whole entry): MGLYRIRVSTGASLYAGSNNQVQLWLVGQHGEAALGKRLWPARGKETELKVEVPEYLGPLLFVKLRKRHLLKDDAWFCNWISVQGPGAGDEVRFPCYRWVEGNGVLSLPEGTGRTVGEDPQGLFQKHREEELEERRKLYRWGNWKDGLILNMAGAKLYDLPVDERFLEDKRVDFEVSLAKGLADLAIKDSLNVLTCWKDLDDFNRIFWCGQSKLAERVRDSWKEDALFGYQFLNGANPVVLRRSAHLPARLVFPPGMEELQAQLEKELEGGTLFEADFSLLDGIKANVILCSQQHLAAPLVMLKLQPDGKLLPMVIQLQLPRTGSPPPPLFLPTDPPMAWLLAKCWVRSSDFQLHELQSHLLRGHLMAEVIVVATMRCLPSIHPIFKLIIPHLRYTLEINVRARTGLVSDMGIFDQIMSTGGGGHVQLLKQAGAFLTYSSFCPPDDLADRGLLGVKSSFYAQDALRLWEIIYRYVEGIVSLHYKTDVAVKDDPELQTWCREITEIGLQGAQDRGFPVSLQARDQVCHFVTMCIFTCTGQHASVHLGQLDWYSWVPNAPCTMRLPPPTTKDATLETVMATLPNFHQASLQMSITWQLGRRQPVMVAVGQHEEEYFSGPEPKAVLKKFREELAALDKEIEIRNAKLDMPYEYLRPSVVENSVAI
# B1: Polyunsaturated fatty acid lipoxygenase ALOX15 (Homo sapiens), P16050 (protein)
# chain: MGLYRIRVSTGASLYAGSNNQVQLWLVGQHGEAALGKRLWPARGKETELKVEVPEYLGPLLFVKLRKRHLLKDDAWFCNWISVQGPGAGDEVRFPCYRWVEGNGVLSLPEGTGRTVGEDPQGLFQKHREEELEERRKLYRWGNWKDGLILNMAGAKLYDLPVDERFLEDKRVDFEVSLAKGLADLAIKDSLNVLTCWKDLDDFNRIFWCGQSKLAERVRDSWKEDALFGYQFLNGANPVVLRRSAHLPARLVFPPGMEELQAQLEKELEGGTLFEADFSLLDGIKANVILCSQQHLAAPLVMLKLQPDGKLLPMVIQLQLPRTGSPPPPLFLPTDPPMAWLLAKCWVRSSDFQLHELQSHLLRGHLMAEVIVVATMRCLPSIHPIFKLIIPHLRYTLEINVRARTGLVSDMGIFDQIMSTGGGGHVQLLKQAGAFLTYSSFCPPDDLADRGLLGVKSSFYAQDALRLWEIIYRYVEGIVSLHYKTDVAVKDDPELQTWCREITEIGLQGAQDRGFPVSLQARDQVCHFVTMCIFTCTGQHASVHLGQLDWYSWVPNAPCTMRLPPPTTKDATLETVMATLPNFHQASLQMSITWQLGRRQPVMVAVGQHEEEYFSGPEPKAVLKKFREELAALDKEIEIRNAKLDMPYEYLRPSVVENSVAI
# Assays:
# [1] = system: HCC-1.2; assay: Cytotoxicity against human HCC1.2 cells assessed as growth inhibition after 48 hrs by neutral red assay; type: functional; conditions: for CC50: HCC-1.2, 48 h, read-out: LD50 (the source's name)
# Outline: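 HCC-1.2 hepatocarcinoma cells grown in RPMI1640 with 10% heat-inactivated FCS at 37 °C, 5% CO2. 2 × 10^5 cells/well seeded and grown 48 h. Viable cells quantified by neutral red (50 μg/mL) uptake from serum-free medium over 2 h. Dye dissolved in 1% acetic acid/70% ethanol, read as absorbance 560 minus 620 nm. Triplicate wells; three to five independent experiments; LD50 reported.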
# [2] = target: T1, Polyunsaturated fatty acid lipoxygenase ALOX15; assay: Inhibition of recombinant human 15-LOX-1 expressed in Escherichia coli BL21(DE3) using linoleic acid as substrate preincubated for 10 mins followed by substrate addition
# [3] = target: T2, Polyunsaturated fatty acid lipoxygenase ALOX15 (Homo sapiens); assay: Inhibition of recombinant human 15-LOX-1 expressed in Escherichia coli BL21(DE3) assessed as residual activity at 50 uM using linoleic acid as substrate preincubated for 10 mins followed by substrate addition
# Outline: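 h-15-LOX-1 (1:100 enzyme stock, 1:400 final) preincubated 10 min at room temperature with inhibitor in 25 mM HEPES pH 7.4, then linoleic acid added to 25 µM final (inhibitor 50 µM final). 13(S)-HpODE formation read as A234 over time, rate taken from linear part within first 16 min; no-inhibitor = 100%, no-enzyme = 0%. Triplicate.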
# [4] = system: HCC-1.2; assay: Photocytotoxicity against human HCC1.2 cells assessed as decrease in cell viability at 0.4 to 10 uM preincubated with day light for 10 mins measured after 48 hrs by neutral red assay; type: functional, cell-based
# [5] = target: T2, Polyunsaturated fatty acid lipoxygenase ALOX15 (Homo sapiens); assay: Uncompetitive inhibition of recombinant human 15-LOX-1 expressed in Escherichia coli BL21(DE3) assessed as enzyme apparent Vmax at 8 uM using linoleic acid as substrate preincubated for 10 mins followed by substrate addition by Lineweaver-Burk plot analysis (reference value: 106.10 +/- 40.95 abs/hr)
# [6] = target: T2, Polyunsaturated fatty acid lipoxygenase ALOX15 (Homo sapiens); assay: Inhibition of recombinant human 15-LOX-1 expressed in Escherichia coli BL21(DE3) at 15 uM preincubated in light followed by measuring UV absorbance of 13(S)-HpODE at 234 nm over 16 mins; conditions: TDE = time-dependent effect
# Outline: (§1)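 Light-sensitivity test: h-15-LOX-1 preincubated with inhibitor for 2, 5 and 10 min under daylight, 365 nm UV irradiation or darkness, in triplicate. Linoleic acid conversion to 13(S)-HpODE then followed at 234 nm over 16 min, relative to a no-inhibitor positive control. Buffer 25 mM HEPES pH 7.4. Experiments repeated at least twice.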
# [7] = target: T2, Polyunsaturated fatty acid lipoxygenase ALOX15 (Homo sapiens); assay: Inhibition of recombinant human 15-LOX-1 expressed in Escherichia coli BL21(DE3) assessed as residual activity at 15 uM preincubated in darkness followed by measuring UV absorbance of 13(S)-HpODE at 234 nm over 16 mins; outline: as §1
# [8] = target: T2, Polyunsaturated fatty acid lipoxygenase ALOX15 (Homo sapiens); assay: Uncompetitive inhibition of recombinant human 15-LOX-1 expressed in Escherichia coli BL21(DE3) assessed as enzyme apparent Vmax at 6 uM using linoleic acid as substrate preincubated for 10 mins followed by substrate addition by Lineweaver-Burk plot analysis (reference value: 106.10 +/- 40.95 abs/hr)
# [9] = target: T2, Polyunsaturated fatty acid lipoxygenase ALOX15 (Homo sapiens); assay: Inhibition of recombinant human 15-LOX-1 expressed in Escherichia coli BL21(DE3) at 15 uM preincubated with UV light at 365 nm followed by measuring UV absorbance of 13(S)-HpODE at 234 nm over 16 mins; conditions: TDE = time-dependent effect; outline: as §1
# [10] = target: T2, Polyunsaturated fatty acid lipoxygenase ALOX15 (Homo sapiens); assay: Inhibition of recombinant human 15-LOX-1 expressed in Escherichia coli BL21(DE3) at 15 uM preincubated with UV light at 254 nm for 2 to 10 mins followed by measuring UV absorbance of 13(S)-HpODE at 234 nm over 16 mins
# Outline: (§2)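 254 nm UV irradiation used as a control during preincubation of h-15-LOX-1 with inhibitor. Activity was then read as 13(S)-HpODE absorbance at 234 nm over 16 min, against a no-inhibitor control. Assay buffer 25 mM HEPES pH 7.4.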
# [11] = system: HCC-1.2; assay: Photocytotoxicity against human HCC1.2 cells assessed as decrease in cell viability preincubated with UV light at 365 nm for 10 mins measured after 48 hrs by neutral red assay; type: functional, cell-based
# [12] = system: HCC-1.2; assay: Photocytotoxicity against human HCC1.2 cells assessed as decrease in cell viability preincubated with day light for 10 mins measured after 48 hrs by neutral red assay; type: functional, cell-based
# [13] = target: T2, Polyunsaturated fatty acid lipoxygenase ALOX15 (Homo sapiens); assay: Inhibition of recombinant human 15-LOX-1 expressed in Escherichia coli BL21(DE3) at 10 uM preincubated with UV light at 254 nm for 2 to 10 mins followed by measuring UV absorbance of 13(S)-HpODE at 234 nm over 16 mins; outline: as §2
# [14] = target: T2, Polyunsaturated fatty acid lipoxygenase ALOX15 (Homo sapiens); assay: Inhibition of recombinant human 15-LOX-1 expressed in Escherichia coli BL21(DE3) assessed as residual activity at 10 uM preincubated in darkness followed by measuring UV absorbance of 13(S)-HpODE at 234 nm over 16 mins; outline: as §1
# [15] = target: T2, Polyunsaturated fatty acid lipoxygenase ALOX15 (Homo sapiens); assay: Inhibition of recombinant human 15-LOX-1 expressed in Escherichia coli BL21(DE3) at 10 uM preincubated in light followed by measuring UV absorbance of 13(S)-HpODE at 234 nm over 16 mins; conditions: TDE = time-dependent effect; outline: as §1
# [16] = system: HCC-1.2; assay: Photocytotoxicity against human HCC1.2 cells assessed as decrease in cell viability at 1 to 10 uM preincubated with UV light at 365 nm for 10 mins measured after 48 hrs by neutral red assay; type: functional, cell-based
# [17] = system: HCC-1.2; assay: Photocytotoxicity against human HCC1.2 cells assessed as decrease in cell viability at 1 to 10 uM preincubated with day light for 10 mins measured after 48 hrs by neutral red assay; type: functional, cell-based
# [18] = system: HCC-1.2; assay: Photocytotoxicity against human HCC1.2 cells assessed as growth inhibition at 1 to 10 uM after day light irradiation for 10 mins; type: functional, cell-based
# [19] = target: T2, Polyunsaturated fatty acid lipoxygenase ALOX15 (Homo sapiens); assay: Inhibition of recombinant human 15-LOX-1 expressed in Escherichia coli BL21(DE3) at 10 uM preincubated with UV light at 365 nm followed by measuring UV absorbance of 13(S)-HpODE at 234 nm over 16 mins; conditions: TDE = time-dependent effect; outline: as §1
# [20] = compound: Nc1[nH]c(C(=O)c2ccccc2)c(-c2ccc(Cl)cc2Cl)c1C(=O)c1ccc(Cl)c(Cl)c1; assay: Uncompetitive inhibition of recombinant human 15-LOX-1 expressed in Escherichia coli BL21(DE3) assessed as apparent Km for substrate at 6 uM using linoleic acid as substrate preincubated for 10 mins followed by substrate addition by Lineweaver-Burk plot analysis (reference value: 32.67 +/- 12.23 uM)
# [21] = compound: Nc1[nH]c(C(=O)c2ccccc2)c(-c2ccc(Cl)cc2Cl)c1C(=O)c1ccc(Cl)c(Cl)c1; assay: Uncompetitive inhibition of recombinant human 15-LOX-1 expressed in Escherichia coli BL21(DE3) assessed as apparent Km for substrate at 8 uM using linoleic acid as substrate preincubated for 10 mins followed by substrate addition by Lineweaver-Burk plot analysis (reference value: 32.67 +/- 12.23 uM)
Molecule,Activity [1],CC50 [1] [nM],IC50 [2] [µM],other results
Nc1[nH]c(C(=O)c2ccccc2)c(-c2ccc(Cl)cc2Cl)c1C(=O)c1ccc(Cl)cc1,Dose-dependent effect,1050,> 100,–
Nc1[nH]c(C(=O)c2ccccc2)c(-c2c(F)cccc2F)c1C(=O)c1ccc(Cl)c(Cl)c1,–,–,> 100,Activity [3]: 100%
Nc1[nH]c(C(=O)c2ccccc2)c(-c2ccc(O)cc2O)c1C(=O)c1cccc(Cl)c1,Dose-dependent effect,2750,8.3,–
Cc1cccc(C(=O)c2c(N)[nH]c(C(=O)c3ccccc3)c2-c2ccc(Cl)cc2Cl)c1,Dose-dependent effect,1040,> 100,Activity [4]: Active
Nc1[nH]c(C(=O)c2ccccc2)c(-c2ccc3ccccc3c2)c1C(=O)c1ccc(Cl)c(Cl)c1,Dose-dependent effect,2640,–,–
Nc1[nH]c(C(=O)c2ccccc2)c(-c2ccc(Cl)cc2Cl)c1C(=O)c1ccc(Cl)c(Cl)c1,Dose-dependent effect,550,12.8,Vmax(app) [5]: 47.2 abs/hr; inhibition [6]: Tde; Activity [7]: 80%; Vmax(app) [8]: 68.2 abs/hr; inhibition [9]: Tde; inhibition [10]: inactive; Activity [3]: 40.8%
Nc1[nH]c(C(=O)c2ccccc2)c(-c2ccc(Cl)cc2Cl)c1C(=O)c1ccccc1,–,–,> 100,Activity [3]: 73.1%
Nc1[nH]c(C(=O)c2ccccc2)c(-c2ccc(Cl)cc2Cl)c1C(=O)c1cccc(Br)c1,Dose-dependent effect,1640,6.3,–
Nc1[nH]c(C(=O)c2ccccc2)c(-c2ccc(F)cc2F)c1C(=O)c1cccc(Cl)c1,Dose-dependent effect,990,–,Activity [11]: inactive; Activity [12]: inactive
Nc1[nH]c(C(=O)c2ccccc2)c(-c2ccc(Cl)cc2Cl)c1C(=O)c1cccc(Cl)c1,Dose-dependent effect,690,6.9,inhibition [13]: inactive; Activity [14]: 80%; inhibition [15]: Tde; Activity [16]: Active; Activity [17]: Active; Activity [18]: Active; inhibition [19]: Tde
NC(=O)c1c(N)[nH]c(C(=O)c2ccccc2)c1-c1ccc(Cl)cc1Cl,–,–,> 100,Activity [3]: 109%
Nc1[nH]c(C(=O)c2ccccc2)c(-c2cccc(Cl)c2)c1C(=O)c1cccc(Cl)c1,–,–,> 100,–
CCOC(=O)c1ccc[nH]1,–,–,> 100,–
B1,–,–,–,Km [20]: 24 µM; Km [21]: 20 µM
